Assay outcomes (PubChem BioAssay)
LANA DNA inh = inhibitors of KSHV LANA C-terminal domain DNA binding. MBP-C-LANA/FAM-LBS DNA binding, fluorescence polarization. 0.078% of 340,000 active. AID 504423. inhibition, % at 9 µM;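 active = highest replicate inhibition at or above 60% at 9 µM, even if other replicates fall short; inactive = all replicates below 60% inhibition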
CaV13 ICDI inh = Disruptors of the CACNA1D IQ motif to Ca2+-dependent inactivation inhibitor domain association, primary screening, Förster resonance energy transfer in intact living …. HEK cells, CFP/YFP FRET ICDI-IQ, plate reader, 10 min; percent FRET-ratio fall versus neutral wells. inhibition, % at 12.3 µM. 0.098% of 340,000 active. AID 743397;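 active = mean replicate inhibition of at least 30% and at least 1% of replicates passing that level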
CAL PDZ FP-1 = inhibitors of human CAL PDZ peptide binding. 0.92% of 300,000 active. inhibition, % at 24.9 µM. purified CAL PDZ, TMR-peptide fluorescence polarization, 1 h. Q9HD26. AID 602252;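 active = mean inhibition of at least 30% with at least half of replicates also reaching 30%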
LANA-H2B inh = blocks KSHV LANA binding to histone H2A/H2B; cell-free LANA-H2A/H2B peptide, fluorescence polarization; inhibition, % (no concentration beside the values); 0.6% of 320,000 active; AID 2629; in the data active = inhibition mostly above about 10%, no sharp cut-off; inactive = mostly below about 6.7%
CAL PDZ FP-2 = human CAL PDZ-peptide interaction inhibition | 0.02% of 330,000 active | AID 504414 | inhibition, % at 20 µM | Q9HD26 | purified CAL PDZ, TMR-peptide fluorescence polarization, 1 h;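 active = highest replicate inhibition of at least 40%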
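System: tagged CAL PDZ domain. Schedule: 1 h room-temperature incubation prior to read. Signal: fluorescence polarization (mP). Measure: percent inhibition from loss of millipolarization.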
Keap1 Nrf2 FP = Keap1-Nrf2 (human) interaction inhibition. Keap1 Kelch-Nrf2 peptide fluorescence polarization, 1536-well. inhibition, % at 9.4 µM. 0.15% of 340,000 active. AID 504523; in the data active = inhibition above about 12%;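 note: human Keap1 Kelch domain with fluorescein labeled Nrf2 9mer peptide probe; higher means more block of Keap1 binding to Nrf2 peptide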
Target sequence (Q14145 whole entry, looked up, the tested form may be a part): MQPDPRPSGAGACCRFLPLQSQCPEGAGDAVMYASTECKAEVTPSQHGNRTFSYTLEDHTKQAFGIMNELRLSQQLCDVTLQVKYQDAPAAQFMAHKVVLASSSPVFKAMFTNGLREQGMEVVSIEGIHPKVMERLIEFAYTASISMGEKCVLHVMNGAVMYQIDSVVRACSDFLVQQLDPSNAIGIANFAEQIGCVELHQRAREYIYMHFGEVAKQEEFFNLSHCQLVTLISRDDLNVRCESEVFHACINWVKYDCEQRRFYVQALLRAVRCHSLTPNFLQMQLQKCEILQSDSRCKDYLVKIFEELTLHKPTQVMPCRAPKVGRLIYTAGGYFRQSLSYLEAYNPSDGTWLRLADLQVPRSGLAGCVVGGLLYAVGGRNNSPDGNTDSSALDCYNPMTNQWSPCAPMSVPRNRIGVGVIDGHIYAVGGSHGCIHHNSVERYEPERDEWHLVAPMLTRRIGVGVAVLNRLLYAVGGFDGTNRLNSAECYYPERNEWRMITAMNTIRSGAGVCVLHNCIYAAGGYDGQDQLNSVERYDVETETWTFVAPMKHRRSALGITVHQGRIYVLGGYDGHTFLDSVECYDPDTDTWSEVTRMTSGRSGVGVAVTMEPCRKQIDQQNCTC
Numbers stand for hits; n = inactive; x = no result given; + = active, no number; ! = not confirmed by another sample. Only some compounds are listed: those with a hit (about 1.5% of all), similar ones and a draw of the others.

SMILES	LANA DNA inh	CaV13 ICDI inh	CAL PDZ FP-1	LANA-H2B inh	CAL PDZ FP-2	Keap1 Nrf2 FP
C[n+]1c2cc(N)ccc2cc2ccc(N)cc21	195.3	n	n	x	n	+
CC(C)NC(=O)COC(=O)c1ccc(NS(=O)(=O)c2ccc3c(c2)OCCO3)cc1	n	n	n	n	n	n
COCCOCC(O)CN1CCN(c2ccccc2)CC1 (centres undefined)	n	x	32	n	n	n
Cc1cccc(C)c1NC(=O)CNC(=O)C(C)N(C)CC(=O)Nc1ccc(F)cc1 (centres undefined)	n	x	n	x	n	n
COc1cc(C(=O)OCC(=O)NC2CCCC2)cc(NC(=O)c2ccco2)c1OC	n	n	n	n	n	n
O=C(Cc1csc(-c2ccccc2)n1)NCc1ccc(F)cc1	n	n	n	n	n	n
CC(NC(=O)c1cc(-c2ccncc2)nc2ccc(Br)cc12)C1CCCO1 (centres undefined)	n	n	45.4	n	n	n
COc1cc(Br)c(/C=C/c2ccc3cccc(O)c3n2)cc1OC	n	n	n	n	n	n
O=C(NCCN1CCC(n2c(=O)[nH]c3cc(Cl)ccc32)CC1)c1ccc(F)cc1	x	n	x	x	x	x
CC(NC(=O)COC(=O)C1CCN(c2ccc(C(F)(F)F)cn2)CC1)c1ccc(F)cc1 (centres undefined)	n	n	x	17	n	n
CC(C)(C)c1ccc(C(=O)NCCC(=O)NNC(=O)COc2ccc(F)cc2)cc1	n	n	33.0	n	n	n
CCN(Cc1nc2cc(Cl)ccc2c(=O)[nH]1)C(=O)c1cccc(NC(=O)c2cccs2)c1	n	n	n	n	n	n
Nc1ccc2ccc(O)cc2c1	n	n	x	x	n	n
Nc1nonc1C(=O)NCCNCc1ccccc1OCc1ccccc1F	n	n	74	n	n	n
COc1cccc(C2CC(c3ccc(Cl)cc3Cl)Nc3nc(N)nn32)c1 (centres undefined)	n	n	n	10.0	n	n
CN(C)C(=O)CN1C(=O)C2CC=C(Cl)CC2C1=O (centres undefined)	n	n	32	n	n	n
Oc1cccc2ccc(/C=C/c3cccs3)nc12	n	n	x	13	n	n
Nc1ccc2ccc(NS(=O)(=O)N3CCCCC3)cc2c1	x	n	x	x	x	x
COC(=O)C1CCN(C2CN(Cc3cn(Cc4ccc(C(F)(F)F)cc4)nn3)S(=O)(=O)C2)CC1 (centres undefined)	x	n	x	x	x	x
CCOc1cc(C(=S)N2CCN(C)CC2)ccc1OCC(=O)N1CCOCC1	n	n	31	n	n	n
CC(C)C(c1nnnn1Cc1ccc(F)cc1)N1CCC(C(N)=O)CC1 (centres undefined)	n	n	n	39	n	n
CCOC(=O)CN1C(=O)C(C)(C)Oc2ccc(C(=O)NC(C)(C)CC)cc21	n	n	n	n	n	n
Cc1ccc(OCCNC(=O)[C@@H](Cc2ccccc2)NC(=O)[C@H]2O[C@@H](n3ccc(=O)[nH]c3=O)[C@H](O)[C@@H]2O)cc1C	x	n	x	x	x	x
O=C(Cc1ccccc1)Nc1nc2ccccc2[nH]1	n	n	n	n	n	n
COc1ccc(NS(=O)(=O)c2cc(NC(=O)c3cnccn3)ccc2N2CCCC2)cc1	n	n	n	n	n	n
SMILES	LANA DNA inh	CaV13 ICDI inh	CAL PDZ FP-1	LANA-H2B inh	CAL PDZ FP-2	Keap1 Nrf2 FP
CCOc1ccc(NC(=O)CN(C)S(=O)(=O)c2cccs2)cc1	n	n	59.2	n	n	n
COc1ccc(-c2ccc3oc(-c4ccsc4)cc3c2)cc1	n	n	n	n	n	n
Cc1ccc(S(=O)(=O)N2CCC(C(=O)OCC(=O)Nc3cc(S(C)(=O)=O)ccc3Cl)CC2)cc1C	n	x	40	n	n	n
CCCCOCC1CN(CCCC)S(=O)(=O)c2c(Oc3ccc(OC)cc3)cccc2O1 (centres undefined)	x	n	x	x	x	x
CCC(C)[C@H](NS(=O)(=O)c1ccc(C)cc1)C(=O)N1CCC(C(=O)N[C@@H](Cc2ccccc2)C(=O)O)CC1 (some centres undefined)	n	n	n	n	n	n
O=C(CNC(=O)c1cccc(F)c1)N/N=C/c1ccc([N+](=O)[O-])s1	n	n	n	14.1	n	n
Cc1ccc2c(c1)C(=O)CCN2	n	n	n	n	n	n
CCOC(=O)C1CCCN(c2nc3ccccc3nc2C(C#N)C(=O)OCC)C1 (centres undefined)	n	x	n	n	n	n
O=S(=O)(N/N=C1\CCCc2ccccc21)c1ccccc1	n	n	x	14	n	n
CN(C)/N=C/C=C1\CC/C(=C\c2ccc(Br)cc2)C1=O	n	x	49	n	n	n
CCOC(=O)[C@]12CCCC=C1N(Cc1cccc3ccccc13)C(=O)[C@H](CC(=O)N1CCN(C(=O)c3ccco3)CC1)C2	x	n	x	x	x	x
CCc1cc2c(nc1CC)CCCN2S(=O)(=O)c1ccc(C)cc1	x	n	x	x	x	x
O=C(c1ccc(O)cc1)c1ccc(O)cc1O	n	n	n	12	n	n
CC(=O)N1c2ccc(S(=O)(=O)NCC3CCC(C(=O)NCc4ccc(C)cc4)CC3)cc2CC1C (centres undefined)	n	n	x	n	n	n
O=C(NC1CCCCC1)NC1(C(=O)N2CCN3CCCC3C2)CCCCC1 (centres undefined)	n	n	n	29	n	n
Cc1ccc(S(=O)(=O)CCc2nnc(NC(=O)CCl)s2)cc1C	n	n	46	n	n	n
C=CCNC(=O)c1sc(=S)n(-c2ccc(C(=O)OCC)cc2)c1N	n	n	x	39.5	n	n
Cc1c(NC2=CC(=O)CC(C)(C)C2)c(=O)n(-c2ccccc2)n1C	n	n	31	n	n	n
CC1(C)CC(=O)C=C(c2ccccc2-c2ccc3c(c2)OCO3)C1=O	x	n	x	x	x	x
O=C(N/C(=C\c1ccco1)C(=O)N1CCCC1CO)c1ccccc1 (centres undefined)	n	n	n	21.3	n	n
COc1ccc(CCNC(=O)CCC(=O)NC2CCCC(C)C2C)cc1OC (centres undefined)	n	n	n	n	n	n
CCCc1cc(C(=O)N2CCCC(Cc3cccc(Cl)c3)(C(=O)OCC)C2)n(C)n1 (centres undefined)	n	n	n	n	n	n
Cc1ccccc1N(CC(=O)NCCc1ccccc1)C(=O)CCC(=O)Nc1ccccn1	n	n	n	n	n	n
Cc1ccc(Cl)c(NC(=O)COC(=O)C2CCC2)c1Cl	n	n	55	n	n	n
Cc1cccc(C)c1NC(=O)CN(C)C(C)C(=O)NCC(=O)Nc1ccc(F)c(F)c1F (centres undefined)	n	n	n	187	n	n
O=C(Nc1cc([N+](=O)[O-])ccc1F)C1CC1	n	n	n	29	n	n
Cc1c(C(=O)N2CCN(S(=O)(=O)c3ccccc3)CC2)oc2ccc(Br)cc12	n	n	32	x	n	n
Cc1cc(C)nc(NC(=O)c2c(Cl)cccc2Cl)n1	85	n	n	n	n	n
Cc1ccc(OCC(=O)N/N=C\c2ccc(O)c([N+](=O)[O-])c2)c([N+](=O)[O-])c1	n	n	n	12.8	n	n
O=C(CCCN1C(=O)c2cccnc2C1=O)Nc1ccccc1F	n	n	n	n	n	n
